# Publication PMC3217223 (Bioorganic & Medicinal Chemistry, 2009)
# Structures can show the parent of a compound that is named as a salt.
# Assays:
# NMDA receptors = format: cell-based; details: cerebellar granule neurons, glutamate or NMDA 100 μM + glycine 10 μM
# [1] = tested on: bloodstream form T. brucei (strain 427); experiment: T. brucei culturing and drug test; format: cell-based, Trypanosoma brucei; details: at concentrations up to 5 mg mL^−1
# Method in brief: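 Parasites were kept at 37 °C in modified Iscove's medium (pH 7.4) and grown for 48 h with a range of test compound concentrations. Cell density at each concentration was counted by hemocytometer and expressed as percent of untreated control growth. Concentrations giving 50% and 90% growth inhibition (IC₅₀, IC₉₀) were determined. Run in triplicate.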
# [2] = tested on: herpes simplex virus type 1; format: cell-based; details: microscopy and MTS assay
# [3] = tested on: herpes simplex virus type 2; format: cell-based; details: microscopy and MTS assay
# vaccinia virus = format: cell-based
# feline coronavirus = format: cell-based; details: microscopy and MTS assay
# parainfluenza-3 virus = format: cell-based; details: microscopy and MTS assay
# [4] = tested on: respiratory syncytial virus; format: cell-based; details: microscopy and MTS assay
# [5] = tested on: vesicular stomatitis virus; format: cell-based
# sindbis virus = format: cell-based; details: microscopy and MTS assay
# Punta Toro virus = format: cell-based; details: microscopy and MTS assay
# Coxsackievirus B4 = format: cell-based; details: microscopy and MTS assay
# Reovirus-1 = format: cell-based; details: microscopy and MTS assay
# influenza virus A/H1N1 = format: cell-based, influenza virus A/Puerto Rico/8/34 (H1N1); details: influenza virus A/H1N1 (A/Puerto Rico/8/34); microscopy and MTS assay
# influenza virus A/H3N2 = format: cell-based, influenza virus A/Hong Kong/7/87 (H3N2); details: influenza virus A/H3N2 (A/Hong Kong/7/87); microscopy and MTS assay
# influenza virus B = format: cell-based, influenza virus B/Hong Kong/5/72; details: influenza virus B (B/Hong Kong/5/72); microscopy and MTS assay
smiles,measurement,setting,value
"NC12CC3CC(CC(C3)O1)C2 [Compound 7, (2-Oxaadamant-1-yl)amine hydrochloride]",NMDA receptor antagonism (in words),NMDA receptors,inactive
same,Trypanocidal activity (in words),[1],no activity
same,Antiviral activity,[2],None of the tested compounds displayed activity
same,Antiviral activity,[3],None of the tested compounds displayed activity
same,Antiviral activity,vaccinia virus,None of the tested compounds displayed activity
same,Antiviral activity,feline coronavirus,None of the tested compounds displayed activity
same,Antiviral activity,parainfluenza-3 virus,None of the tested compounds displayed activity
same,Antiviral activity,[4],None of the tested compounds displayed activity
same,Antiviral activity,[5],None of the tested compounds displayed activity
same,Antiviral activity,sindbis virus,None of the tested compounds displayed activity
same,Antiviral activity,Punta Toro virus,None of the tested compounds displayed activity
same,Antiviral activity,Coxsackievirus B4,None of the tested compounds displayed activity
same,Antiviral activity,Reovirus-1,None of the tested compounds displayed activity
same,Antiviral activity,influenza virus A/H1N1,none of the compounds was found to be active
same,Antiviral activity,influenza virus A/H3N2,none of the compounds was found to be active
same,Antiviral activity,influenza virus B,none of the compounds was found to be active
